Here are results for 1 molecule from ChEMBL document CHEMBL3297742, “Tetrahydronaphthyridine and dihydronaphthyridinone ethers as positive allosteric modulators of the metabotropic glutamate receptor 5 (mGlu₅)” (J Med Chem, 2014).

A short description of series [1]: Fraction unbound in rat brain. The series is classed as ADME, tissue-based. The method in brief:
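Fraction unbound measured by rat brain homogenate binding.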

Series [2] relates to Rattus norvegicus. Kind of series: Antipsychotic activity in po dosed Sprague-Dawley rat assessed as reversal of amphetamine-induced hyperlocomotion administered for 30 mins prior to amphetamine challenge for 60 mins. The series is classed as functional, organism-based. The method in brief:
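Male Sprague–Dawley rats (250–375 g), food-deprived overnight, habituated 30 min in locomotor chambers. Compound given po (3–100 mg/kg in 20% HP-β-CD, pH 6–7, ≤10 mL/kg) 30 min before amphetamine 1 mg/kg sc, then monitored 60 min (120 min total). Photobeam breaks over 60–120 min give percent reversal against the vehicle+amphetamine group, mean ± SE, n = 6–8.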

For series [3], the system named is Rattus norvegicus. In words: Antipsychotic activity in Sprague-Dawley rat assessed as reversal of amphetamine-induced hyperlocomotion at 100 mg/kg, po administered for 30 mins prior to amphetamine challenge for 60 mins. The class given is functional. The method in brief: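 Male Sprague–Dawley rats (250–375 g), food-deprived the evening before, were habituated 30 min in locomotor chambers. They were then dosed po with vehicle (20% HP-β-CD in water, pH 6–7, max 10 mL/kg) or test article, followed 30 min later by amphetamine 1 mg/kg sc, n = 6–8 per group. Photobeam breaks were counted per 5 min over 120 min. Percent reversal used t = 60–120 totals versus the vehicle + amphetamine group, reported as mean ± SE.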

The test system of series [4] is Rattus norvegicus. Kind of series: AUC (0 to 24 hrs) in Sprague-Dawley rat plasma at 10 mg/kg, po. The class given is ADME, organism-based. More on the design: time < 24 hr, dose 10 mg/kg, route oral. The note with it: in vivo.
Series [5] can be described thus: Retention time of the compound by LCMS analysis. The series is classed as physicochemical.
A short description of series [6]: Kinetic solubility of the compound in buffer at pH 7.4. The series is classed as physicochemical. The method in brief: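 Kinetic aqueous solubility measured in buffers at pH 2, 4 and 7.4.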
The subject of series [7] is Rattus norvegicus. Kind of series: Toxicity in Sprague-Dawley rat assessed as autonomic nervous system deficit at 100 mg/kg, po measured up to 4 hrs by irwin neurological test. The class given is organism-based. More on the design: dose 100 mg/kg, route oral. The note with it: in vivo. The method in brief:
(§1)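 Male Sprague–Dawley rats (250–300 g) scored at baseline, then given vehicle (20% HP-β-CD) or 100 mg/kg po (n = 6 each). Modified Irwin battery repeated at 30 min, 1 h and 4 h; each end point scored 0, 1 or 2; significance taken at p ≤ 0.05.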

The test system of series [8] is Rattus norvegicus. Kind of series: Toxicity in Sprague-Dawley rat assessed as motor output at 30 to 100 mg/kg, po after 30 mins by rotarod test. The series is classed as organism-based. More on the design: dose 30-100 mg/kg, route oral. The following applies: in vivo, 0.5 h. The method in brief: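 Male Sprague–Dawley rats (250–300 g) trained twice on a 20 rpm rotarod (120 s trials); animals below 85 s at baseline were excluded. Rats received 30, 56.6 or 100 mg/kg po in 20% HP-β-CD or vehicle (n = 6) and were tested 30 min later in a 120 s trial; time on the rod was recorded, with a 120 s cutoff.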

A further series concerns Plasma. Kind of series: Fraction unbound in human plasma. The class given is ADME, cell-free.
Series [9] concerns Rattus norvegicus. In words: Toxicity in Sprague-Dawley rat assessed as somatomotor nervous system deficit at 100 mg/kg, po measured up to 4 hrs by irwin neurological test. The class given is organism-based. More on the design: dose 100 mg/kg, route oral. The following applies: in vivo. The method in brief: as §1

In [1], `O=C1NCCc2nc(OCc3cccc(F)c3)ccc21` came in with a fraction unbound of 0.02. For the same molecule, the inhibition entry in the series on Rattus norvegicus [2] was “Dose-dependent effect”. The inhibition in vivo at 100 mg/kg in the series with Rattus norvegicus [3] was 55%. This molecule showed an AUC in the series on Rattus norvegicus [4] of 6.2 µM·h. In addition, in series [5], the Retention_time is listed as 0.736 min. In series [6], this molecule yielded a Kinetic_solubility of 28 µM. Further, the Activity entry with Rattus norvegicus [7], in the series on Rattus norvegicus [8] and in the series with Rattus norvegicus [9] was “Non-toxic” in each case. This molecule also showed a Fu in the series with Plasma of 0.047.
